From ChEMBL document CHEMBL4145697, “Replacement of a Naphthalene Scaffold in Kelch-like ECH-Associated Protein 1 (KEAP1)/Nuclear Factor (Erythroid-derived 2)-like 2 (NRF2) Inhibitors” (J Med Chem, 2018) come the findings set out here.

What is called IC50 is the concentration that gives 50% inhibition. A low value points to greater potency. By logD is commonly meant the decadic logarithm of the distribution of all forms, ionised or not, between an organic phase and buffer at a given pH. Low readings indicate lower lipophilicity, high ones higher lipophilicity. As usually defined, the Kd is the constant that tells how readily two partners part at equilibrium.

For one series, the target named is Keap1/Nrf2 (Homo sapiens, UniProt Q14145). The series is described as follows: Inhibition of Keap1 Kelch domain (unknown origin) /Nrf2 (unknown origin) interaction using fluorescein-labeled 9-mer peptide containing NRF2 Neh2 domain ETGE motif by fluorescence anisotropy assay. It is filed as protein assay. (In general: Fluorescence polarisation rises when a labelled molecule tumbles more slowly, as on binding a larger partner.)
Chain of Keap1/Nrf2 (Q16236 whole entry, the tested form may be a part): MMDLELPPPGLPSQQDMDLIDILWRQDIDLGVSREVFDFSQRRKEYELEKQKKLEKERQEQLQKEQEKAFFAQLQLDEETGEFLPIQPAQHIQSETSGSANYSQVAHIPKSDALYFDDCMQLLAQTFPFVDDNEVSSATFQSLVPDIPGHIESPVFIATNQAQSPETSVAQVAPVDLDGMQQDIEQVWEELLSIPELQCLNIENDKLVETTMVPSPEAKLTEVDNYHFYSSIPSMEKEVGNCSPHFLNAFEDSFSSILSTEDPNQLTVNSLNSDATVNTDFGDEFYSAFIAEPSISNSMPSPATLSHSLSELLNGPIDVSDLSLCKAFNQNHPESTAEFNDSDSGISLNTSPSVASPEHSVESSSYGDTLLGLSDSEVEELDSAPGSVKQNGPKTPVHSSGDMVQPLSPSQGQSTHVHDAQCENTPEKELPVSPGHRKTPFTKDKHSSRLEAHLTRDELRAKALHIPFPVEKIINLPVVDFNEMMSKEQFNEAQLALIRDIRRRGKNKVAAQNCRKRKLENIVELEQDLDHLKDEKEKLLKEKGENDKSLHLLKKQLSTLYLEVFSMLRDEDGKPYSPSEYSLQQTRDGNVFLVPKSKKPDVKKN
Chain of Keap1/Nrf2 (Q14145 whole entry, the tested form may be a part): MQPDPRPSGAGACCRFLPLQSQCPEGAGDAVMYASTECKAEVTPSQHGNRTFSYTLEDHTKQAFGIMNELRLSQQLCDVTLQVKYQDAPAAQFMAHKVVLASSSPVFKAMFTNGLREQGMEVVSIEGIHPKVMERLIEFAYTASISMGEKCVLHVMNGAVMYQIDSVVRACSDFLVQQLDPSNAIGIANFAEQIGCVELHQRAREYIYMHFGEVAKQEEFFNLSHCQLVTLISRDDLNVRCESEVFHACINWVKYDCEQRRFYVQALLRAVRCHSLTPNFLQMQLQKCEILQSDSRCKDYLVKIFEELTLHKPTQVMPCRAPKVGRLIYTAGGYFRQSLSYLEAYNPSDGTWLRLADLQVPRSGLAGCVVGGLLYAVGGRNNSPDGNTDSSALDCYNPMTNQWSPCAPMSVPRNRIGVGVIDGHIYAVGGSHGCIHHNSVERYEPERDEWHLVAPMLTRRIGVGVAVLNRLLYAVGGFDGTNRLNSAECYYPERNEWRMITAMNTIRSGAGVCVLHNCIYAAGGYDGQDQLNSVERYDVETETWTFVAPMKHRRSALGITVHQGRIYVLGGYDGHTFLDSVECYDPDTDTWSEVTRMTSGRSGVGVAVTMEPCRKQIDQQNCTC

Series [1] is described as follows: Kinetic solubility in pH 7.4 incubated for 1 hr by HPLC method. In kind it is physicochemical. The following applies: buffer, read-out: Kinetic_solubility.
The nature of series [2]: Stability in mouse liver microsomes assessed as compound remaining level at 200 uM incubated for 20 mins by LC-MS method. In kind it is ADME, microsome. To be noted: read-out: Stability.
For series [3], the system named is Salmonella typhimurium. Kind of series: Cytotoxicity in Salmonella typhimurium TA98 at 1.5 to 1000 ug/well. It is filed as organism-based. The following applies: salmonella enterica subsp. enterica serovar typhimurium. The method, boiled down: (§1)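 Mini-Ames plate incorporation; compounds dissolved in DMSO, tested at 1.5–1000 µg/well with and without Aroclor 1254-induced rat liver S9, alongside solvent and positive controls. Cells in top agar over minimal glucose agar; triplicate wells (vehicle sextuplicate), 37 ± 2 °C for 48–72 h. Cytotoxicity scored as fewer revertants per well and/or thinning or loss of background lawn relative to negative control.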

In series [4] the test system is Salmonella typhimurium. The series is described as follows: Cytotoxicity in Salmonella typhimurium TA100 at 1.5 to 1000 ug/well. To be noted: salmonella enterica subsp. enterica serovar typhimurium. It is filed as organism-based. The gist of the method:
as §1

Series [5] concerns Salmonella typhimurium. Kind of series: Cytotoxicity in Salmonella typhimurium TA1535 at 1.5 to 1000 ug/well. In kind it is organism-based. To be noted: salmonella enterica subsp. enterica serovar typhimurium. The method, boiled down: as §1
Series [6] has as its system Salmonella typhimurium. Kind of series: Cytotoxicity in Salmonella typhimurium TA1537 at 1.5 to 1000 ug/well. It is filed as organism-based. The following applies: salmonella enterica subsp. enterica serovar typhimurium. The gist of the method: as §1
Another series relates to Escherichia coli. The series is described as follows: Cytotoxicity in Escherichia coli WP2 uvrA (pKM101) at 1.5 to 1000 ug/well. In kind it is organism-based. The following applies: in vivo. The gist of the method:
as §1

Series [7] has as its system Salmonella typhimurium. The series is described as follows: Mutagenicity in Salmonella typhimurium TA98 assessed as increase in number of revertant colonies at 1.5 to 1000 ug/well in presence of rat liver S9 fractions incubated for 48 to 72 hrs. To be noted: salmonella enterica subsp. enterica serovar typhimurium. It is filed as toxicity, organism-based. The gist of the method: (§2)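 Reverse mutation at histidine locus in top agar (0.6% agar, 0.5% NaCl, histidine/biotin) with Aroclor 1254-induced rat liver S9 mix; DMSO vehicle, doses 1.5–1000 µg/well. Plated in triplicate wells (vehicle sextuplicate) on minimal glucose agar, 37 ± 2 °C for 48–72 h. Revertant colonies counted manually; fold-change over DMSO, p-values by two-tailed t-test.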

Series [8] deals with Salmonella typhimurium. The series is described as follows: Mutagenicity in Salmonella typhimurium TA100 assessed as increase in number of revertant colonies at 1.5 to 1000 ug/well in presence of rat liver S9 fractions incubated for 48 to 72 hrs. It is filed as toxicity, organism-based. The following applies: salmonella enterica subsp. enterica serovar typhimurium. The gist of the method:
as §2

Series [9] is described as follows: Lipophilicity, log D of the compound. It is filed as physicochemical. The following applies: octanol/water.
Series [10] is described as follows: Stability in human liver microsomes assessed as compound remaining level at 1 uM incubated for 20 mins by LC-MS method.
A short description of series [11]: Stability in mouse liver microsomes assessed as compound remaining level at 1 uM incubated for 20 mins by LC-MS method.
For series [12], the target named is Kelch-like ECH-associated protein 1 (Homo sapiens, UniProt Q14145). Kind of series: Binding affinity to Keap1 Kelch domain (unknown origin) by surface plasmon resonance assay. For orientation: SPR reads the build-up and loss of mass on a sensor chip optically.
Chain of Kelch-like ECH-associated protein 1 (Q14145 whole entry, the tested form may be a part): as above
In series [13] the target is T1, Keap1/Nrf2 (Homo sapiens) (UniProt Q16236+Q14145). Kind of series: Inhibition of Keap1/Nrf2 interaction in human HaCaT cells assessed as increase in NRF2 nuclear accumulation at 10 uM incubated for 6 hrs by immunoblot assay. It is filed as cell-based. For orientation: A western blot detects proteins with antibodies after separation by electrophoresis.
T1 sequence (Q14145 whole entry, looked up): as the sequence (Q14145 whole entry, the tested form may be a part) above
T1 sequence (Q16236 whole entry, looked up): as the sequence (Q16236 whole entry, the tested form may be a part) above
For series [14], the target named is T1, Keap1/Nrf2 (Homo sapiens). Kind of series: Inhibition of Keap1/Nrf2 interaction in human HaCaT cells assessed as increase in NRF2 nuclear accumulation at 10 uM incubated for 24 hrs by immunoblot assay. It is filed as cell-based.
Series [15] concerns the target T1, Keap1/Nrf2 (Homo sapiens). The series is described as follows: Inhibition of Keap1/Nrf2 interaction in human HaCaT cells assessed as increase in HMOX1 gene expression at 10 uM incubated for 6 hrs by qPCR method. It is filed as cell-based.
Series [16] concerns the target T1, Keap1/Nrf2 (Homo sapiens). The series is described as follows: Inhibition of Keap1/Nrf2 interaction in human HaCaT cells assessed as increase in GCLM gene expression at 10 uM incubated for 6 hrs by qPCR method. It is filed as cell-based.
The target in series [17] is T1, Keap1/Nrf2 (Homo sapiens). Kind of series: Inhibition of Keap1/Nrf2 interaction in human HaCaT cells assessed as increase in GCLC gene expression at 10 uM incubated for 6 hrs by qPCR method. In kind it is cell-based.
Series [18] has as its target T1, Keap1/Nrf2 (Homo sapiens). Kind of series: Inhibition of Keap1/Nrf2 interaction in human HaCaT cells assessed as increase in NQO1 gene expression at 10 uM incubated for 24 hrs by qPCR method. In kind it is cell-based.
Series [19] addresses T1, Keap1/Nrf2 (Homo sapiens). The series is described as follows: Inhibition of Keap1/Nrf2 interaction in human HaCaT cells assessed as increase in HMOX1 gene expression at 10 uM incubated for 24 hrs by qPCR method. In kind it is cell-based.
Series [20] addresses T1, Keap1/Nrf2 (Homo sapiens). The series is described as follows: Inhibition of Keap1/Nrf2 interaction in human HaCaT cells assessed as increase in GCLM gene expression at 10 uM incubated for 24 hrs by qPCR method. In kind it is cell-based.
Series [21] addresses T1, Keap1/Nrf2 (Homo sapiens). Kind of series: Inhibition of Keap1/Nrf2 interaction in human HaCaT cells assessed as increase in GCLC gene expression at 10 uM incubated for 24 hrs by qPCR method. It is filed as cell-based.
The target of series [22] is T1, Keap1/Nrf2 (Homo sapiens). The series is described as follows: Inhibition of Keap1/Nrf2 interaction in human HaCaT cells assessed as increase in NQO1 gene expression at 10 uM incubated for 6 hrs by qPCR method. It is filed as cell-based.
Series [23] relates to HaCaT. The series is described as follows: Effect on SOD2 gene expression in human HaCaT cells at 10 uM incubated for 6 hrs by qPCR method. It is filed as ADME, cell-based.
Series [24] has as its system HaCaT. The series is described as follows: Effect on SOD2 gene expression in human HaCaT cells at 10 uM incubated for 24 hrs by qPCR method. In kind it is ADME, cell-based.
In series [25] the target is T1, Keap1/Nrf2 (Homo sapiens). The series is described as follows: Inhibition of Keap1/Nrf2 interaction in human HaCaT cells assessed as increase in NQO1 protein expression at 10 uM incubated for 6 hrs by Western blot method. In kind it is cell-based. The gist of the method: (§3)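 HaCaT cells in DMEM, 10% FBS, 1% antibiotics, treated at 70–80% confluence with 10 μM compound or DMSO for 6 or 24 h in complete medium. Lysates (~40 μg protein) resolved by 10% SDS-PAGE, immunoblotted for NQO1; bands quantified against GAPDH, vehicle set to one arbitrary unit.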

Series [26] concerns the target T1, Keap1/Nrf2 (Homo sapiens). The series is described as follows: Inhibition of Keap1/Nrf2 interaction in human HaCaT cells assessed as increase in NQO1 protein expression at 10 uM incubated for 24 hrs by Western blot method. It is filed as cell-based. The method, boiled down: as §3

In brackets after ≈: the same amount, converted by molar mass. Activity calls are given as the source filed them. No cut-off for these calls is given here.

For `COc1ccc(S(=O)(=O)N(CC(=O)O)C(=O)c2ccccc2C(=O)N(CC(=O)O)S(=O)(=O)c2ccc(OC)cc2)cc1`, the IC50 on Keap1/Nrf2 was > 25 µM.

On to `COc1ccc(S(=O)(=O)N(CC=CCN(CC(=O)O)S(=O)(=O)c2ccc(OC)cc2)CC(=O)O)cc1` (mixture of isomers), for which the IC50 at Keap1/Nrf2 was > 25 µM.

On to `COc1ccc(S(=O)(=O)N(CC(=O)O)c2ccc(N(CC(=O)O)S(=O)(=O)c3ccc(OC)cc3)cc2)cc1`, for which it took 0.98 µM to reach half-maximal inhibition on Keap1/Nrf2 (IC50).

Take `COc1ccc(S(=O)(=O)N(CC(N)=O)c2ccc(N(CC(N)=O)S(=O)(=O)c3ccc(OC)cc3)c3ccccc23)cc1`: the solubility kinetic at 1 h in series [1] worked out at 22 µM (≈ 13.5 µg/mL). The remaining at 20 min, 200 µM in series [2] turned out to be 0%.

Turning to `COc1ccc(S(=O)(=O)N(CC(=O)O)c2ccc(N(CC(=O)O)S(=O)(=O)c3ccc(OC)cc3)c3[nH]ccc23)cc1`, the half-inhibitory concentration (IC50) against Keap1/Nrf2 is 1.3 µM.

In the case of `COc1ccc(S(=O)(=O)N(CC(=O)O)c2ccc(N(CC(=O)O)S(=O)(=O)c3ccc(OC)cc3)nc2)cc1`, the IC50 against Keap1/Nrf2 was > 25 µM.

Consider `COc1ccc(S(=O)(=O)N(CC(=O)O)c2ccc(N(CC(=O)O)S(=O)(=O)c3ccc(OC)cc3)c3ccccc23)cc1`, for which the Activity result is “Non-Toxic” in the series with Salmonella typhimurium [3]; “Non-Toxic” in the series on Salmonella typhimurium [4]; “Non-Toxic” with Salmonella typhimurium [5]; “Non-Toxic” in the series on Salmonella typhimurium [6]; “Non-Toxic” in the series with Escherichia coli; “Dose-dependent effect” in the series with Salmonella typhimurium [7]. For the same molecule, the Activity result in the series on Salmonella typhimurium [8] is recorded as “Dose-dependent effect”. For the same molecule, in series [1], the solubility kinetic at 1 h was 440 µM (≈ 270 µg/mL). Besides, in series [9], the pH-dependent lipophilicity (logD) is on record as -1.9. The Stability entry in series [10] and in series [11] was “Stable” each time.

On to `COc1ccc(S(=O)(=O)Nc2nnc(NS(=O)(=O)c3ccc(OC)cc3)c3ccccc23)cc1`, for which, on Keap1/Nrf2, the IC50 was > 25 µM.

For `COc1ccc(S(=O)(=O)N(CC(=O)O)c2ccc(N(CC(=O)O)S(=O)(=O)c3ccc(OC)cc3)c3ncccc23)cc1`, inhibition against Keap1/Nrf2 was half-maximal at 0.101 µM (IC50). Besides, the Kd in series [12] stood at 103 nM. Besides, the inhibition entry in series [13], in series [14], in [16], in series [17], in series [18] and in series [20] was “Active” each time. The inhibition result in [21], in series [22], in series [25] and in series [26] was “Active” throughout. Moreover, the inhibition result in series [15] and in series [19] was “inactive” throughout. For the same molecule, the Activity result in the series with HaCaT [23] and with HaCaT [24] was “Non-Toxic” each time.

Regarding `COc1ccc(S(=O)(=O)Nc2ccc(NS(=O)(=O)c3ccc(OC)cc3)c3ncccc23)cc1`, the IC50 at Keap1/Nrf2 is > 25 µM.

Take `COc1ccc(S(=O)(=O)N(CC(=O)O)Cc2ccccc2CN(CC(=O)O)S(=O)(=O)c2ccc(OC)cc2)cc1`: the IC50 on Keap1/Nrf2 is > 25 µM.

Take `COc1ccc(S(=O)(=O)Nc2ccc(NS(=O)(=O)c3ccc(OC)cc3)c3[nH]ccc23)cc1`: the IC50 on Keap1/Nrf2 is > 25 µM.

For `COc1ccc(S(=O)(=O)Nc2ccc(NS(=O)(=O)c3ccc(OC)cc3)c3ccccc23)cc1`, the solubility kinetic at 1 h in series [1] came to 5.4 µM (≈ 2.69 µg/mL). In addition, the remaining at 20 min, 200 µM in [2] turned out to be 15%.

Regarding `COc1ccc(S(=O)(=O)N(CC(=O)O)c2cnc(N(CC(=O)O)S(=O)(=O)c3ccc(OC)cc3)c3ccccc23)cc1`, the Activity entry in the series on Salmonella typhimurium [3], with HaCaT [23], with HaCaT [24], with Salmonella typhimurium [4], in the series with Salmonella typhimurium [5] and in the series with Salmonella typhimurium [6] was “Non-Toxic” throughout. For the same molecule, the Activity result in the series on Escherichia coli is recorded as “Non-Toxic”. Moreover, in series [9], the pH-dependent lipophilicity (logD) is given as -1.7.
